In the library only some 2.6% were active in any assay of this set; here they are far more common.
PRMT1 inh: PRMT1 (human) inhibition, primary screen; recombinant PRMT1, activity-based probe fluorescence polarization; inhibition, % at 2.79 µM; 370,000 tested, 1.3% active; AID 652257;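 active means inhibition above about 21% made by adding two undisclosed values, limit read from the data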
GSTO1 counter: counter-screen for RBBP9 inhibitors: inhibitors of human GSTO1. P78417. recombinant GSTO1, activity-based probe fluorescence polarization. inhibition, % at 5.96 µM. 300,000 tested, 1.1% active;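 active means inhibition above the campaign mean inhibition plus 3 SD, cut at about 35% in these data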;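 further: 0% = GSTO1-1 with DMSO and 100% = wells lacking GSTO1-1 enzyme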
Apaf1 inhib: blocks human Apaf-1 apoptosome activity. reconstituted apoptosome caspase-3 activity, DEVD-Rh110 fluorescence. inhibition, % at 20 µM. 330,000 tested, 0.71% active. AID 489030; active means inhibition of at least 40% at 20 µM;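 further: plate controls were DMSO wells for no effect and DEVD-CHO caspase inhibitor wells for full effect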
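detection = Rh110 fluorescence intensity | test system = biochemical Apaf-1 apoptosome reconstitution | also added = cytochrome c and DEVD-Rh110 substrate | schedule = 30 min plus 50 min, RT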
PAD4 FP inh: PAD4 (human) enzyme inhibition. Q9UM07. recombinant PAD4, RCA probe fluorescence polarization. inhibition, % at 6.36 µM. 330,000 tested, 0.41% active. AID 485272;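 active means percent inhibition above a cutoff equal to the mean of all tested compounds plus 3 SD, cut at about 15% in these data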;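 further: 0% = PAD4 with RCA probe and DMSO and 100% = probe without PAD4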
TDP2 inh: TDP2 (human) inhibition, absorbance primary screen | recombinant TDP2, T5PNP hydrolysis, p-nitrophenol absorbance 415 nm | inhibition, % at 12.8 µM | 370,000 tested, 0.34% active | AID 720702;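 active means inhibition above the mean of all tested compounds plus 3 SD, set per campaign, cut at about 25% in these data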;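 further: 0% = DMSO with enzyme and 100% = buffer with substrate but no TDP2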
Target sequence (O95551 whole entry, looked up): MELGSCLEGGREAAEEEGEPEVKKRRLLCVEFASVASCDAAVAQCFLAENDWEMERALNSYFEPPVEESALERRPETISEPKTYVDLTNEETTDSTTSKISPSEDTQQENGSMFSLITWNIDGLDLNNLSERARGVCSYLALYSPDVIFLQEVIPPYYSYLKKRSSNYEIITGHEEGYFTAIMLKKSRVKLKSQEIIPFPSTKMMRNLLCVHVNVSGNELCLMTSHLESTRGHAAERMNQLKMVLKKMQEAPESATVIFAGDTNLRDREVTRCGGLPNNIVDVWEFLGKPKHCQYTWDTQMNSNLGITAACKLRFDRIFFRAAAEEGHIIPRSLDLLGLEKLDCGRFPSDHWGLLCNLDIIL
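System: recombinant human TDP2 / Amount: 120 nM TDP2 per well / Also added: 5 mM T5PNP chromogenic substrate / Doses: 12.8 µM single point, 1% DMSO / Incubation: 2 h at 37 °C / Detection: p-Nitrophenol epi absorbance / Evaluation: % inhibition relative to enzyme-containing and enzyme-free wells / Repeats: singlicate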
PRMT1 confirm: PRMT1 (human) inhibition, FP confirmation; recombinant His-PRMT1, activity-based probe fluorescence polarization; shares compounds with PRMT1 inh; 3,300 tested, 42% active; AID 687036; inhibition, % at 2.79 µM;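 active means mean inhibition across replicates above the hit cutoff derived for the earlier primary screen, cut at about 22% in these data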
TDP2 confirm: human TDP2 inhibition, confirmation | shares compounds with TDP2 inh | recombinant human TDP2, absorbance read-out | inhibition, % at 12.8 µM | 1,100 tested, 22% active | AID 743263; in the data active means inhibition above about 25%;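 further: 0% = vehicle with enzyme and 100% = no enzyme buffer only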
* hit, by the source's call; x = no result given.

SMILES	PRMT1 inh	GSTO1 counter	Apaf1 inhib	PAD4 FP inh	TDP2 inh	TDP2 confirm	others
CO[C@H]([C@H](C)/C=C/N(C)C=O)[C@@H](C)C(=O)CC[C@H](C)[C@H](O)[C@H](C)[C@H]1OC(=O)/C=C/C(C)=C/[C@H](O)[C@H](OC)C[C@@H]2C=CC[C@@H](C[C@H](OC)[C@@H](CO)[C@@H](OC)C[C@@H](OC)[C@@H]1C)O2	-2	x	x	x	-9	x
COc1ccc2[nH]c(C)c(CCNCc3cccnc3)c2c1	120*	x	-3	0	13	x	PRMT1 confirm=3
COc1ccc2[nH]cc(CCNCc3cccnc3)c2c1	-2	-2	-11	-2	4	x
CC1=C[C@@H]2c3cccc4[nH]cc(c34)C[C@H]2N(C)C1	39*	30	28	-6	17	x	PRMT1 confirm=36*
Nc1c(Br)cc2c3c(cccc13)-c1ccccc1-2	7	x	x	x	64*	17
CC(C)(C)c1cc([N+](=O)[O-])cc(C(C)(C)C)c1O	1	-7	7	-1	-4	x
O=C1NC(=O)N(c2ccccc2)C(=O)/C1=C/c1ccc(Sc2ccccc2)o1	x	0	x	-3	x	x
C=CCN1CC[C@]23c4c5ccc(O)c4O[C@H]2C(=O)CC[C@@]3(O)[C@H]1C5	0	-2	-2	2	1	x
CC1=C(C)CC2(C(=O)NC(=O)NC2=O)C(C)C1 (stereo not drawn)	-1	x	x	x	10	x
Cc1cccc2c1=NC(=O)/C(=C/c1c(O)[nH]c(=O)[nH]c1=O)C=2	16	26	2	-12	32*	38*
CCOCCCn1c(N)c(C(=O)Nc2sc3c(c2C(=O)OC)CCCC3)c2nc3ccccc3nc21	2	1	-1	1	70*	1
COc1cc(/C=C/C(=O)c2c(O)n(CCc3ccccc3)c(=O)[nH]c2=O)ccc1O	-2	9	5	-8	13	x
CCC(=Nc1ccccc1N)c1c(O)[nH]c(=O)[nH]c1=O	1	12	14	-7	25*	13
Cn1c(O)c(C(c2ccccn2)c2c(O)n(C)c(=S)n(C)c2=O)c(=O)n(C)c1=S	27*	3	14	-2	-7	x	PRMT1 confirm=11
Cn1c(O)c(C(c2ccncc2)c2c(O)n(C)c(=S)n(C)c2=O)c(=O)n(C)c1=S	38*	6	-1	-2	-5	x	PRMT1 confirm=1
CC(C)N1C(=O)/C(=C/C=C/c2ccco2)C(=O)N(Cc2ccco2)C1=O	29*	-9	26	-17	2	x	PRMT1 confirm=16
CC[n+]1c(-c2ccccc2)c2cc(N)ccc2c2ccc(N)cc21	37*	x	x	x	34*	22	PRMT1 confirm=11
CC1=NCCc2c1[nH]c1cc(O)ccc21	119*	12	33	-1	0	x	PRMT1 confirm=125*
COc1ccc(OCC#CCN2CCNCC2)cc1	1	-1	-3	-2	31*	2
CN1C(=O)NC(=O)C(N=Nc2ccc(Cl)cc2)C1=O (stereo not drawn)	4	x	x	x	-13	x
N#Cc1ccc(NC(=O)CN2CCN(C(=O)c3cccs3)CC2)cc1Cl	3	x	9	x	5	x
O=c1nc(/C=C/c2ccc(Cl)cc2Cl)cc(C(F)(F)F)[nH]1	2	x	10	x	29*	18
O=C(O)C1C2c3ccccc3C(O)C1(C(=O)O)c1ccccc12 (stereo not drawn)	2	x	x	x	8	x
